Like-named read-outs stand apart in the source and are kept apart here.
Tests used:
[1] = tested on: 3D7 (drug-sensitive) ABS parasites; test: Imaging-based asexual blood stage high-throughput assay; assay type: cell-based, Plasmodium falciparum; details: read-out: ABS IC50; drug-sensitive 3D7, 72 h
How it was run: (§1)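 Sorbitol-synchronized parasites were seeded at 2% parasitemia and 0.3% Hct and exposed to test compound for 72 h at 37°C in 5% O₂/5% CO₂/90% N₂. Cells were then permeabilized with 0.01% Triton X-100, 0.001% saponin and 5 mM EDTA, and stained with 0.5 μg/mL DAPI for at least 6 h at room temperature in the dark. Confocal imaging used 405 nm excitation. Parasites were counted from spot size and intensity. Two independent cultures.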

[2] = tested on: NITD609-R^Dd2 clone #2 (PfATP4 mutant line); test: as above; assay type: cell-based, Plasmodium falciparum; details: read-out: ABS IC50, 72 h
How it was run: as §1

[3] = tested on: male gametes from stage V GAMs; test: Dual gamete formation assay, male gamete formation; assay type: cell-based, Plasmodium falciparum; details: for IC50: Plasmodium falciparum, 24 h
[4] = tested on: compound-exposed Pf GAMs in Anopheles stephensi mosquitoes; test: Membrane-feeding assay with A. stephensi mosquitoes; assay type: in vivo, Plasmodium falciparum; details: for reduction in oocyst density per infected mosquito midgut: GAMs pre-treated at 3x late-stage IC50; for reduction in infection prevalence (percentage of infected mosquitoes): GAMs pre-treated at 3x late-stage IC50, 3 days, then 4 days without compound
How it was run: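 Day-12 gametocytes were treated 3 days at 1x or 3x their late-stage IC50, with compound refreshed daily, then held 4 days without compound. Controls were 0.25% DMSO and methylene blue at 3x. Stage V cultures (50% Hct, 0.01–0.16% parasitemia) were membrane-fed for 30 min to A. stephensi, kept at 26°C and 78% RH. Midguts were dissected on day 7–8, stained with mercurochrome and oocysts counted blind. Prevalence is the percentage of mosquitoes with at least one oocyst.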

[5] = tested on: HEK293 human embryonic kidney cell line; test: HEK293 cytotoxicity; assay type: cell-based; details: at 40 μM, 72 h
How it was run: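 Cells were grown in DMEM with 10% fetal calf serum and seeded at 2,000 cells/well, then left overnight at 37°C in 5% CO₂ to adhere. Test compound was added as a serial dilution with a maximum of 40 μM, at 0.4% DMSO final, for 72 h. Medium was then replaced with serum-free DMEM containing 44 μM resazurin for 4–6 h. Fluorescence was read at 530/595 nm. Two biological replicates.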

[6] = tested on: Dd2 (multidrug-resistant) ABS parasites; test: Imaging-based asexual blood stage high-throughput assay; assay type: cell-based, Plasmodium falciparum; details: read-out: ABS IC50; multidrug-resistant Dd2, 72 h
[7] = tested on: female gametes from stage V GAMs; test: Dual gamete formation assay, female gamete formation; assay type: cell-based, Plasmodium falciparum; details: for IC50: Plasmodium falciparum, 24 h
[8] = tested on: NF54^Pfs16 early-stage GAMs; test: Luciferase-based early-stage gametocyte inhibition assay; assay type: cell-based, Plasmodium falciparum; details: in words
How it was run: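 Gametocytes on day 1 of gametocytogenesis were set at 10% parasitemia and 0.5% Hct. They were kept in medium with 50 mM N-acetyl-D-glucosamine, refreshed daily. Compound was added at 0.4% DMSO final. Controls were DMSO (0% inhibition) and 5 μM puromycin (100% inhibition). After 72 h at 37°C in 5% O₂/5% CO₂/90% N₂, Steadylite was added, followed by 60 min lysis at room temperature and a luminescence read. Potency used serial dilutions up to 40 μM, three per log, on two independent occasions.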

[9] = tested on: NF54^Pfs16 late-stage GAMs; test: Image-based late-stage gametocyte inhibition assay; assay type: cell-based, Plasmodium falciparum; details: in words
How it was run: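 Day-8 stage IV gametocytes were MACS-purified and set at 10% parasitemia and 0.1% Hct, with 0.4% DMSO final. They were incubated 72 h at 37°C in 5% O₂/5% CO₂/90% N₂, then stained overnight with MitoTracker Red CM-H₂XRos. Confocal imaging counted viable mature gametocytes per imaged area; 5 μM puromycin was the control. Screening used 2 μM in triplicate. Potency used serial dilutions up to 40 μM, three per log, on two independent occasions.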

male GAM exflagellation = test: Male GAM exflagellation of GAM cultures used for membrane feeding; assay type: cell-based, Plasmodium falciparum; details: GAM cultures exposed at 3x late-stage IC50
[10] = tested on: PfMDR1 mutant lines versus parental ABS parasites (Dd2-B2, FCB); test: Drug susceptibility profiling of HHQ-resistant lines in ABS parasites; assay type: cell-based, Plasmodium falciparum; details: for changes in susceptibility: all three lines: PfMDR1^edF1072L, PfMDR1^selY290F; for susceptibility in GNF-Pf-5668-3C4D2 compared to PfMDR1^edF1072L: i.e. higher IC50 values; for fold increased susceptibility compared to wild-type Dd2-B2: GNF-Pf-5668-3C4D2 line (four pfmdr1 copies + F1072L (AB 69%))
Dd2-B2 parasites = test: Heme fractionation assay; assay type: cell-based, Plasmodium falciparum; details: for heme fractionation effect compared to untreated controls: 0.1 to 2′ IC50
[11] = tested on: PfMDR1^selY290F parasites; test: Heme fractionation assay; assay type: cell-based, Plasmodium falciparum; details: MQ with increasing concentrations; LMF at 1–2′ IC50
How it was run: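 Early ring-stage, sorbitol-synchronized parasites were exposed to test compound at 0.1, 0.25, 0.5, 1 and 2x the ABS IC50. Heme species were fractionated and normalized to the number of cells analyzed, counted by flow cytometry of an aliquot. Significance was tested by two-tailed t-tests.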

Dd2-B2 late rings = test: Hb endocytosis by Western blot; assay type: cell-based, Plasmodium falciparum; details: 5′ the IC50 for 5 h, normalized to DMSO control
How it was run: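 Sorbitol-synchronized parasites were exposed to test compound at 5x IC50 for 5 h, starting at the late ring stage. Lysates were blotted to nitrocellulose and probed overnight at 4°C with rabbit anti-human Hb (1:5,000) and anti-β-actin (1:2,000). Detection was by ECL. Hb band intensities were normalized to β-actin and compared with untreated controls. Repeated on 3–4 independent occasions.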

[12] = tested on: P. berghei ANKA MRA868 GAMs, Anopheles stephensi mosquitoes; test: In vivo transmission-blocking effect; design: species or system P. berghei in CD-1 mice; details: mice given two doses 12 h apart: 100 mg/kg GNF compounds, 30 mg/kg DHA
[13] = tested on: cultured P. berghei liver-stage parasites; details: cited from earlier work
[14] = tested on: P. berghei ANKA MRA868 ABS parasites; test: 4-day Peters test; assay type: in vivo, P. berghei in CD-1 mice; details: 4 doses, 96 h post infection
How it was run: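 Female CD-1 mice (5 weeks old, 22–25 g; four per group) were infected intraperitoneally with 1x10⁶ parasites. The test compound was given intraperitoneally at 2, 24, 48 and 72 h after infection, in 20% DMSO in water. Controls were solvent only and DHA at 30 mg/kg. Parasitemia was read by microscopy at 96 h. Groups were randomized and blinded. The 100 mg/kg groups were tested once.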

[15] = PfMDR1^selY290F (GNF-Pf-5660-2B6H1)

## CC(C)(C)c1ccc(O)c(CNC2CCCCC2)c1 [GNF-Pf-5310]
[1]
  IC50: < 25 nM
[2]
  IC50: < 25 nM
[3]; in words
  activity on male gametes / exflagellation: no activity
[4]
  reduction in oocyst density per infected mosquito midgut: 73%
  reduction in infection prevalence (percentage of infected mosquitoes): no reduction
[5]
  inhibition of HEK293 cells: < 50%
[6]
  IC50: < 25 nM
[7]; in words
  activity on female gamete formation: no activity
[8]
  early-stage gametocytocidal activity: potent
[9]
  late-stage gametocytocidal activity: potent
Male GAM exflagellation
  reduction in male GAM exflagellation rates: no effect

## Clc1ccc2c(N3CCN(CCCN4CCN(c5ccnc6cc(Cl)ccc56)CC4)CC3)ccnc2c1 [piperaquine]
[10]; PfMDR1^edS1075I
  changes in susceptibility: no changes

## CN(C)c1ccc2nc3ccc(=[N+](C)C)cc-3sc2c1 [Methylene Blue, methylene blue]
[3]; read-out: Mean IC50 (lower 95% CI - upper 95% CI) Male carry-over
  IC50: 61.5 nM
[3]; read-out: Mean IC50 (lower 95% CI - upper 95% CI) Male wash-out
  IC50: 147 nM
[4]; positive control at 3′ the GAM IC50, in words
  transmission-blocking activity: maximal
[7]; read-out: Mean IC50 (lower 95% CI - upper 95% CI) Female carry-over
  IC50: 162 nM
[7]; read-out: Mean IC50 (lower 95% CI - upper 95% CI) Female wash-out
  IC50: 846 nM

## CCCCN(CCCC)CC(O)c1cc(Cl)cc2c1-c1ccc(Cl)cc1/C2=C/c1ccc(Cl)cc1 (stereo not shown) [LMF, Lumefantrine]
[10]; PfMDR1^edF1072L
  fold higher susceptibility versus Dd2-B2: 3.1 fold
[10]; PfMDR1^edS1075I
  fold increased susceptibility versus Dd2-B2: unchanged
[10]; [15]
  fold higher susceptibility versus Dd2-B2: 1.9 fold
[10]
  susceptibility in GNF-Pf-5668-3C4D2 compared to PfMDR1^edF1072L: decreased susceptibility
Dd2-B2 parasites
  heme fractionation effect compared to untreated controls: little or no effect
[11]
  Hz and total heme iron levels: reduction
Dd2-B2 late rings
  reduction of Hb levels within parasites: no significant changes

## OC(c1cc(C(F)(F)F)nc2c(C(F)(F)F)cccc12)C1CCCCN1 (stereo not shown) [MQ, mefloquine]
[10]
  fold increased susceptibility compared to wild-type Dd2-B2: 1.4 fold
  susceptibility in GNF-Pf-5668-3C4D2 compared to PfMDR1^edF1072L: decreased susceptibility
[10]; PfMDR1^edF1072L
  fold higher susceptibility versus Dd2-B2: 3.6 fold
[10]; PfMDR1^edS1075I
  fold increased susceptibility versus Dd2-B2: 1.4 fold
[10]; [15]
  fold higher susceptibility versus Dd2-B2: 2.0 fold
Dd2-B2 parasites
  heme fractionation effect compared to untreated controls: little or no effect
Dd2-B2 parasites; 2′ the IC50
  fold decrease in Hz levels: 1.6 fold
[11]
  Hz and total heme iron levels: reductions
Dd2-B2 late rings
  reduction of Hb levels within parasites: no significant changes

## C[C@H]1[C@@H](O)O[C@@H]2O[C@@]3(C)CC[C@H]4[C@H](C)CC[C@@H]1[C@@]24OO3 [DHA, dihydroartemisinin, reference compound]
[10]; all three mutations (F1072L, S1075I, Y290F)
  fold increased susceptibility versus Dd2-B2: ~ 1.6 fold
[12]
  reduction in oocyst burden: 75%
  reduction in the number of infected mosquitoes: 65%

## CCN(CC)CCCC(C)Nc1ccnc2cc(Cl)ccc12 (stereo not shown) [CQ, chloroquine]
[10]; PfMDR1^edS1075I
  changes in susceptibility: no changes

## CC1(C)N=C(N)N=C(N)N1OCCCOc1cc(Cl)c(Cl)cc1Cl [WR99210]
Dd2-B2 late rings
  reduction of Hb levels within parasites: no significant changes

## CCNCc1cc(Nc2ccnc3cc(Cl)ccc23)ccc1O [md-ADQ, md-amodiaquine]
[10]; PfMDR1^edS1075I
  changes in susceptibility: no changes

## CCCOC(=O)C1=C(C)NC2=C(C(=O)CC(c3ccc(OC)c(OC)c3)C2)C1c1ccccc1F (stereo not shown) [GNF-Pf-5668]
[1]
  IC50: < 25 nM
[2]
  IC50: < 25 nM
[10]; GNF-Pf-5668-selected clone 3C4D2, PfMDR1 F1072L (AB 67%)
  fold increase in IC50 compared to parental Dd2-B2: 37 fold
[4]
  reduction in oocyst density per infected mosquito midgut: 95–99%
  reduction in infection prevalence (percentage of infected mosquitoes): 57%
[5]
  inhibition of HEK293 cells: < 50%
[6]
  IC50: < 25 nM
[8]
  early-stage gametocytocidal activity: potent
[12]
  reduction in oocyst burden: No effect
  reduction in the number of infected mosquitoes: No effect
[13]
  activity against liver-stage parasites: inactive
[9]
  late-stage gametocytocidal activity: potent
Male GAM exflagellation
  reduction in male GAM exflagellation rates: 70%
[14]; 70 mg/kg intraperitoneal
  reduction of parasitemia compared to vehicle-treated mice: 43%
[14]; 100 mg/kg intraperitoneal
  reduction of parasitemia compared to vehicle-treated mice: 91%

## C=C[C@H]1C[N@@]2CC[C@H]1C[C@H]2[C@H](O)c1ccnc2ccc(OC)cc12 [QN, quinine]
[10]
  fold increased susceptibility compared to wild-type Dd2-B2: 1.7 fold
  susceptibility in GNF-Pf-5668-3C4D2 compared to PfMDR1^edF1072L: decreased susceptibility
[10]; PfMDR1^edF1072L
  fold higher susceptibility versus Dd2-B2: 3.6 fold
[10]; PfMDR1^edS1075I
  fold increased susceptibility versus Dd2-B2: 5.1 fold
[10]; [15]
  fold higher susceptibility versus Dd2-B2: 3.7 fold

## CCNCCCC(C)Nc1ccnc2cc(Cl)ccc12 (stereo not shown) [md-CQ, monodesethyl-CQ]
[10]; PfMDR1^edS1075I
  changes in susceptibility: no changes

## ferroquine
[10]; PfMDR1^edS1075I
  changes in susceptibility: no changes

## COc1ccc(C2CC(=O)C3=C(C2)NC(C)=C(C(=O)OC(C)C)C3c2ccccc2C)cc1OC (stereo not shown) [GNF-Pf-5640]
[1]
  IC50: < 25 nM
[2]
  IC50: < 25 nM
[10]; GNF-Pf-5640-selected clone 2C4C3, PfMDR1 S1075I
  fold increase in IC50 compared to parental Dd2-B2: 77 fold
[10]; GNF-Pf-5640-selected clone 3H9C7, PfMDR1 Y290F
  fold increase in IC50 compared to parental Dd2-B2: 79 fold
[5]
  inhibition of HEK293 cells: < 50%
[6]
  IC50: < 25 nM
[8]
  early-stage gametocytocidal activity: potent
[13]
  activity against liver-stage parasites: inactive
[9]
  late-stage gametocytocidal activity: potent
